From ChEMBL document CHEMBL3112538, “Novel spirooxindole-pyrrolidine compounds: synthesis, anticancer and molecular docking studies” (2014) come the findings set out here.

By inhibition is commonly meant the percentage by which the read-out fell short of the control.

The test system of experiment [1] is A549. Description: Cytotoxicity against human A549 cells at 25 ug/ml by MTT assay. The experiment is classed as functional. The gist of the method:
(§1)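 A549 cells (NCIS Pune) grown in DMEM with 10% FBS, 2 mM L-glutamine, penicillin/streptomycin, pH 7.2. 5 × 10^5 cells were seeded with compound at 100, 50 or 25 per mL and kept at 37 °C, 5% CO2. MTT (1 mg/mL, 4 h) was added, formazan dissolved in DMSO and read at 540 nm. IC50 is the mean of three replicate experiments; Duncan test at P = 0.05.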
(In general: Tetrazolium assays rely on reduction of a dye to a coloured formazan, in cell work by metabolically active cells.)

In experiment [2] the test system is A549. As to the kind of experiment: Cytotoxicity against human A549 cells by MTT assay. It is filed as functional, cell-based. The gist of the method: as §1
For experiment [3], the system named is A549. Description: Induction of apoptosis in human A549 cells assessed as DNA fragmentation at 25 ug/ml after 24 hrs by agarose gel electrophoresis. The experiment is classed as functional, cell-based. The gist of the method:
(§2)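 A549 cells were exposed to compound for 24 h. 1 × 10^6 cells were pelleted, PBS-washed and lysed at 4 °C for 15 min in 10 mM Tris-HCl pH 7.4 with 10 mM EDTA and 0.5% Triton X-100. Supernatant was treated with proteinase K (60 °C, 60 min) then RNase A (37 °C, 60 min). DNA was isopropanol/NaCl precipitated overnight and run on a 2% agarose gel.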

Experiment [4] relates to A549. As to the kind of experiment: Cytotoxicity against human A549 cells at 50 ug/ml by MTT assay. The experiment is classed as functional. The gist of the method: as §1
Experiment [5] concerns A549. Description: Cytotoxicity against human A549 cells assessed as growth inhibition at 25 ug/ml after 24 hrs by agarose gel electrophoresis. It is filed as functional, cell-based. The gist of the method:
as §2

In experiment [6] the test system is A549. As to the kind of experiment: Cytotoxicity against human A549 cells at 100 ug/ml by MTT assay. The experiment is classed as functional. The procedure, abridged:
as §1

The test system of experiment [7] is A549. As to the kind of experiment: Induction of apoptosis in human A549 cells at 25 ug/ml after 24 hrs by propidium iodide/FITC staining-based confocal laser scanning microscopy. The experiment is classed as functional, cell-based. The gist of the method:
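Cells were exposed to compound or untreated for 24 h, washed twice in 0.01 M PBS and suspended in binding buffer. They were stained with FITC and PI for 30 min at 4 °C in the dark, pelleted and smeared. Fluorescence was viewed at once by confocal laser scanning microscopy at 400× magnification.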

Structures are written as SMILES. Active and inactive are the calls of the source. The calls are words filed in the database; no cut-off is given here.

For the compound `CN1C(=O)[C@@]2(c3ccccc31)N1CSCC1[C@H](c1ncc[nH]1)[C@@]2(C#N)C(=O)c1c[nH]c2ccccc12` (some centres not stated), at 25 µg/mL the inhibition with A549 [1] was 64.8%. Further, in the experiment on A549 [2], the Activity result was “Dose-dependent effect”. Also, the result with A549 [3] and with A549 [7] was Active. In addition, in the experiment with A549 [4], testing at 50 µg/mL gave an inhibition of 75.1%. For the same compound, the “growth inhibition (GI)” value in the experiment with A549 [5] is “Active”. Moreover, in the experiment on A549 [6], at 100 µg/mL the inhibition was 87.8%.
